Reference: ChEMBL document CHEMBL1240384, “Inhibition of Porphyromonas gingivalis biofilm by oxantel” (2010)
In brackets after ≈: the same amount, converted by molar mass. Several values for one entry are separate records, joined by “and”; a condition that tells them apart may be missing. Equal entries are not always repeated. Activity calls are given as the source filed them. No cut-off for these calls is given here.

Experiments:
Assay type in all cases: functional
[1] = tested on: Porphyromonas gingivalis; experiment: Antimicrobial activity against Porphyromonas gingivalis assessed as reduction in average number of microcolonies at 12.5 uM after 18 hrs
Summary of the method: (§1)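 Three-channel flow cell inoculated with 1 ml of exponential ATCC 33277 culture at 5 × 10^8 cells/ml, left 1 h, then fed 0.2 ml/min of 5×-diluted supplemented brain heart infusion. At 18 h, 1 ml of 12.5 or 125 μM compound in sterile water (water control) was injected per channel for 30 min, followed by a 10 min medium wash. BacLight in situ, CLSM (63×, 2 μm sections, 488/568 nm), five random images per replicate, COMSTAT analysis; mean ± SD of three biological replicates.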

[2] = tested on: Porphyromonas gingivalis; experiment: Antimicrobial activity against Porphyromonas gingivalis ATCC 33277 assessed as mean generation time at 31.25 uM
Summary of the method: (§2)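 Planktonic growth of P. gingivalis ATCC 33277 (fimbriated) and W50 (afimbriated) in 96-well plates, starting inoculum ~5.0 × 10^7 CFU per well. MIC determined, and mean generation time measured with DMSO alone or with drug at 31.25 and 62.5 μM. MGT differences were tested at P < 0.05.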

[3] = tested on: Porphyromonas gingivalis; experiment: Antimicrobial activity against Porphyromonas gingivalis W50; summary of the method: as §2
[4] = tested on: Porphyromonas gingivalis; experiment: Antimicrobial activity against Porphyromonas gingivalis assessed as surface area/biovolume ratio at 12.5 uM after 18 hrs; summary of the method: as §1
[5] = tested on: Porphyromonas gingivalis; experiment: Antimicrobial activity against Porphyromonas gingivalis W50 assessed as mean generation time at 31.25 uM; summary of the method: as §2
[6] = tested on: Porphyromonas gingivalis; experiment: Antimicrobial activity against Porphyromonas gingivalis ATCC 33277 assessed as reduction of biofilm formation at 0.1 uM after 24 hrs
Summary of the method: (§3)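 Static 96-well biofilm model with P. gingivalis ATCC 33277, grown 24 h with drug. Biofilm mass was quantified by crystal violet. Results are means of 12 replicates, compared with untreated and DMSO controls by one-way ANOVA with Scheffe multiple comparison.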

[7] = tested on: Porphyromonas gingivalis; experiment: Antimicrobial activity against Porphyromonas gingivalis assessed as reduction in biovolume at 12.5 uM after 18 hrs; summary of the method: as §1
[8] = tested on: Porphyromonas gingivalis; experiment: Antimicrobial activity against Porphyromonas gingivalis W50 assessed as mean generation time at 62.5 uM; summary of the method: as §2
[9] = tested on: Porphyromonas gingivalis; experiment: Antimicrobial activity against Porphyromonas gingivalis ATCC 33277 assessed as thickness of biofilm at 125 uM after 18 hrs by confocal laser scanning microscopy; summary of the method: as §1
[10] = tested on: Porphyromonas gingivalis; experiment: Antimicrobial activity against Porphyromonas gingivalis assessed as reduction in surface area of substratum occupied by cells at 12.5 uM after 18 hrs; parameters: scale not given: the % may be the effect or the level left; summary of the method: as §1
[11] = tested on: Porphyromonas gingivalis; experiment: Antimicrobial activity against Porphyromonas gingivalis ATCC 33277 assessed as reduction of biofilm formation after 24 hrs; summary of the method: as §3
[12] = tested on: Porphyromonas gingivalis; experiment: Antimicrobial activity against Porphyromonas gingivalis ATCC 33277 assessed as mean generation time at 62.5 uM; summary of the method: as §2
[13] = tested on: Porphyromonas gingivalis; experiment: Antimicrobial activity against Porphyromonas gingivalis assessed as reduction in average number of microcolony area at 12.5 uM after 18 hrs; summary of the method: as §1
[14] = tested on: Porphyromonas gingivalis; experiment: Antimicrobial activity against Porphyromonas gingivalis assessed as reduction in thickness of biofilm at 12.5 uM after 18 hrs; summary of the method: as §1
[15] = tested on: Porphyromonas gingivalis; experiment: Antimicrobial activity against Porphyromonas gingivalis assessed as reduction in surface area of substratum occupied by cells at 125 uM after 18 hrs; parameters: scale not given: the % may be the effect or the level left; summary of the method: as §1
[16] = tested on: Porphyromonas gingivalis; experiment: Antimicrobial activity against Porphyromonas gingivalis ATCC 33277 assessed as thickness of biofilm at 12.5 uM after 18 hrs by confocal laser scanning microscopy; summary of the method: as §1
[17] = tested on: Porphyromonas gingivalis; experiment: Antimicrobial activity against Porphyromonas gingivalis ATCC 33277 assessed as reduction of biofilm formation at 125 uM after 24 hrs; summary of the method: as §3
[18] = tested on: Porphyromonas gingivalis; experiment: Antimicrobial activity against Porphyromonas gingivalis ATCC 33277; summary of the method: as §2

Work on `CN1CCCN=C1/C=C/c1cccc(O)c1` [OXANTEL] yielded an Activity [1] of 18.3 count, an Activity [2] of 10 h and an MIC [3] of 112 µM (≈ 24.2 µg/mL). The Activity [4] was 2.31 µm2/µm3, the Activity [5] was 19.2 h and the Activity [6] was “Active”. For the same molecule, the Activity [7] was 1.44 µm3/µm2, the Activity [8] was 23.8 h and the Activity [9] was “Active”. The Activity [10] was 33.2%, the Activity [11] was “Dose-dependent effect” and the Activity [12] was 24 h. For the same molecule, the Activity [13] was 124 µm2, the Activity [14] was 0.83 µm and the Activity [15] was 23.8% and 27%. The Activity [16] was “Active”, the Activity [17] was “Active” and the MIC [18] was 125 µM (≈ 27 µg/mL).
With `Cc1ccsc1/C=C/C1=NCCCN1C` [MORANTEL] the MIC [3] was 2800 µM (≈ 617 µg/mL), the Activity [5] was 11 h and the Activity [8] was 11.3 h.
In the case of `c1ccc2[nH]c(-c3cscn3)nc2c1` [THIABENDAZOLE], the MIC [3] is reported as over 3000 µM, the Activity [5] is reported as 6.8 h and the Activity [8] is reported as 6.2 h.
For `Cc1ncc([N+](=O)[O-])n1CCO` [METRONIDAZOLE], the Activity [1] was 23.7 count, the Activity [4] was 1.63 µm2/µm3 and the Activity [7] was 2.19 µm3/µm2. It also gave an Activity [10] of 27.4%, an Activity [13] of 102 µm2 and an Activity [14] of 2.17 µm.
